From ChEMBL document CHEMBL1154048, “Design, synthesis and pharmacological evaluation of new 1-[3-(4-arylpiperazin-1-yl)-2-hydroxy-propyl]-3,3-diphenylpyrrolidin-2-one derivatives with antiarrhythmic, antihypertensive, and alpha-adrenolytic activity” (Eur J Med Chem, 2009)
The source made the active and inactive calls.

How the values were obtained:
[1] = target: T1, Adrenergic receptor alpha-1 (Rattus norvegicus, UniProt P15823+P23944+P43140); assay: Displacement of [3H]prazosin from alpha1 adrenergic receptor in rat cerebral cortex by liquid scintillation counting; format: tissue-based
T1 sequence (P15823 whole entry): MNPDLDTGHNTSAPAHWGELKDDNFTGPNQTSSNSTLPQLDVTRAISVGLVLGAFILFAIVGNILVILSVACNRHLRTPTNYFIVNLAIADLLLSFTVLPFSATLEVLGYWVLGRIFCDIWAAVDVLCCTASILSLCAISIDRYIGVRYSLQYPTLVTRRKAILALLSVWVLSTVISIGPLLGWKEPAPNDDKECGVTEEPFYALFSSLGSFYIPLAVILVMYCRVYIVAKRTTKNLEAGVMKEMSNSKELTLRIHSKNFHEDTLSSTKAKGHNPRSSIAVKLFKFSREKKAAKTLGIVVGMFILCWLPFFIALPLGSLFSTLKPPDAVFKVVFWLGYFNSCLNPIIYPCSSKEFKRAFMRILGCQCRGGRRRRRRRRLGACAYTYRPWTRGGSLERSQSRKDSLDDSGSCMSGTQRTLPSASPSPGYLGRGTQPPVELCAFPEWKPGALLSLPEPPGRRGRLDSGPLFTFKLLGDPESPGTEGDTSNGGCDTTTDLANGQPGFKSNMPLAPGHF
T1 sequence (P23944 whole entry): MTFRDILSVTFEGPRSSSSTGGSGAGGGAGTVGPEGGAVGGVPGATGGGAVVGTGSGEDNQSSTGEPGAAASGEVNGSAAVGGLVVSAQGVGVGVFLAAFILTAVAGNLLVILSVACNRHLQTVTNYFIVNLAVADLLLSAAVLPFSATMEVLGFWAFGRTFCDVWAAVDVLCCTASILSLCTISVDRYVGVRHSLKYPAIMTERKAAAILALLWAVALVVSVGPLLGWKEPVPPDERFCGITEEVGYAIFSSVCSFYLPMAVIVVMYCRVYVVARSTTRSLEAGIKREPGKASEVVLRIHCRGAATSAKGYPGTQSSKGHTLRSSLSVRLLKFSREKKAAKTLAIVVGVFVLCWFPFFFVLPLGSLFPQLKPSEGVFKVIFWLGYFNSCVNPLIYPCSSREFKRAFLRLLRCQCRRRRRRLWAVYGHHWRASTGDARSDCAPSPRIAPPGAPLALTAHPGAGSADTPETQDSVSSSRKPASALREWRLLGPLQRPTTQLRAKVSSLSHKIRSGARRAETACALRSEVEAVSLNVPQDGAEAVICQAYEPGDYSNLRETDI
T1 sequence (P43140 whole entry): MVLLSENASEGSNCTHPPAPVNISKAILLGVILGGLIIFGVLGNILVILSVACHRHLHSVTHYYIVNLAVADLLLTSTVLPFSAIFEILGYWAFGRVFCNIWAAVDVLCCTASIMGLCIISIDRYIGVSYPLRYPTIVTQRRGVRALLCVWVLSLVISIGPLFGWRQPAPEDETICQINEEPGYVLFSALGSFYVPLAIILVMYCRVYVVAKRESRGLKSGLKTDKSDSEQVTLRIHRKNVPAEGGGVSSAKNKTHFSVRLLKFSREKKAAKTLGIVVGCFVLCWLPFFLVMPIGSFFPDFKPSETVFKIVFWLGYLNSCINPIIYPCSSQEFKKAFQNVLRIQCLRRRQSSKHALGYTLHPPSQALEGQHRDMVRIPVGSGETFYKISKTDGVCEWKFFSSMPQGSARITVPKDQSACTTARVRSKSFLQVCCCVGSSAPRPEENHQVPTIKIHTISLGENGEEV
Procedure, shortened: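 Rat cerebral cortex was homogenized in ice-cold 50 mM Tris–HCl pH 7.6, centrifuged 20 000 × g for 20 min at 0–4 °C, and washed once more. Membranes were incubated with [3H]prazosin 0.2 nM and seven to eight compound concentrations (10^-11–10^-4 M), with phentolamine defining nonspecific binding. Bound ligand was filtered on glass fiber and counted by liquid scintillation. Runs were in duplicate, and Ki was calculated by Cheng–Prusoff.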

[2] = target: T2, Adrenergic receptor alpha-2 (Rattus norvegicus, UniProt P22086+P19328+P22909); assay: Displacement of [3H]clonidine from alpha2 adrenergic receptor in rat cerebral cortex by liquid scintillation counting; format: tissue-based
T2 sequence (P22086 whole entry): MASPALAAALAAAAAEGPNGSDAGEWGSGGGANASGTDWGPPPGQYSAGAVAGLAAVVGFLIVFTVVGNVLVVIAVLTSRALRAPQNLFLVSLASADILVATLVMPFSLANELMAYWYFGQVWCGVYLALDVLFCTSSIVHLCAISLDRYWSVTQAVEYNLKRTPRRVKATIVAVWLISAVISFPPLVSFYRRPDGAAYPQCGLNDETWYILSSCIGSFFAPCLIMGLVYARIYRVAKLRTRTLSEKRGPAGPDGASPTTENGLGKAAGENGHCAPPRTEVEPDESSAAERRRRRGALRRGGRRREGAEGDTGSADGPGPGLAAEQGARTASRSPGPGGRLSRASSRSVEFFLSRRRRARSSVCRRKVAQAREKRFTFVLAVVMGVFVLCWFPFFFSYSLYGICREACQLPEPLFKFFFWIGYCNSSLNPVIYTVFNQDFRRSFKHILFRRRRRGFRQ
T2 sequence (P19328 whole entry): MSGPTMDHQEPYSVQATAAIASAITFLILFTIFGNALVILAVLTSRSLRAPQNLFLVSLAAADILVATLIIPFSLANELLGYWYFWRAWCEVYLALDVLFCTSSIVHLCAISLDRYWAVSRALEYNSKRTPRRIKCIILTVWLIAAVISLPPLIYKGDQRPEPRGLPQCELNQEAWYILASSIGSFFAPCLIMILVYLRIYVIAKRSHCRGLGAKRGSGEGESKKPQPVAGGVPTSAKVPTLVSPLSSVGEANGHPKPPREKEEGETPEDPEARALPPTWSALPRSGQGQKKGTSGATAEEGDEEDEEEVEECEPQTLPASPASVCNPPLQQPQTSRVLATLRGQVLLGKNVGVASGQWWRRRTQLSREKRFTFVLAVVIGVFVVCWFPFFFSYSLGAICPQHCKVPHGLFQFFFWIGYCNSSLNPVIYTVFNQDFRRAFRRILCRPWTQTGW
T2 sequence (P22909 whole entry): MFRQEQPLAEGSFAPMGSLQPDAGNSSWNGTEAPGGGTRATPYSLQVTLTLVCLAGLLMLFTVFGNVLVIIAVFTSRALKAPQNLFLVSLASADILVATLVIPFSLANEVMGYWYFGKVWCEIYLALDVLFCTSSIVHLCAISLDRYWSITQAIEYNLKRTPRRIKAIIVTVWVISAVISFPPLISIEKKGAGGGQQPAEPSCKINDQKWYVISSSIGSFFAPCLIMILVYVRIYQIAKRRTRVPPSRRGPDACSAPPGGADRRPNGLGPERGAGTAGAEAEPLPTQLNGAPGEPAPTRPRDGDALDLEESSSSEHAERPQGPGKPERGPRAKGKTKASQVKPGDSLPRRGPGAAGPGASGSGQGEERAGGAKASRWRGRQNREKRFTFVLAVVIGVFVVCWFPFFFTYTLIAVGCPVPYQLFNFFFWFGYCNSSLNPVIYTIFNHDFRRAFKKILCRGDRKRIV
Procedure, shortened: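 Rat cerebral cortex membranes were prepared in ice-cold 50 mM Tris–HCl pH 7.6 (20 000 × g, 20 min, 0–4 °C, washed twice). They were incubated with [3H]clonidine 2 nM and seven to eight compound concentrations (10^-11–10^-4 M), with excess unlabelled clonidine defining nonspecific binding. Samples were glass-fiber filtered and counted by liquid scintillation, in duplicate. Ki was calculated by Cheng–Prusoff.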

Rattus norvegicus [3] = assay: Antiarrhythmic activity against adrenaline-induced arrhythmia in iv dosed rat assessed as inhibition of cardiac rhythm disturbance administered 15 mins before adrenaline challenge; format: functional; conditions: Heart
Procedure, shortened: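 Rats anaesthetized with thiopental 60 mg/kg ip received the compound i.v. 15 min before an i.v. adrenaline challenge. Rhythm disturbances were recorded for 15 min after adrenaline. Activity was defined as absence of premature beats and inhibition of disturbances versus controls. ED50 values, with confidence limits, were derived by Litchfield–Wilcoxon from three groups of six animals.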

Rattus norvegicus [4] = assay: Hypotensive activity in normotensive Wistar rat assessed as decrease in systolic blood pressure at 20 mg/kg, iv administered as single dose; format: functional, organism-based; design: dose 20 mg/kg; conditions: Artery
Rattus norvegicus [5] = assay: Hypotensive activity in normotensive Wistar rat assessed as decrease in diastolic blood pressure at 20 mg/kg, iv administered as single dose; format: functional, organism-based; design: dose 20 mg/kg; conditions: Artery
Rattus norvegicus [6] = species on record: Rattus norvegicus; assay: Hypotensive activity in Wistar rat assessed as reduction in epinephrine-induced systolic blood pressure response; format: functional, organism-based; conditions: Artery
Procedure, shortened: (§1)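 In anaesthetized rats, pressor responses were evoked by i.v. epinephrine, norepinephrine or methoxamine. Blood pressure was recorded through a heparin-saline-filled cannula in the carotid artery.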

Rattus norvegicus [7] = species on record: Rattus norvegicus; assay: Hypotensive activity in Wistar rat assessed as reduction in norepinephrine-induced systolic blood pressure response; format: functional, organism-based; conditions: Artery; procedure, shortened: as §1
Rattus norvegicus [8] = species on record: Rattus norvegicus; assay: Hypotensive activity in Wistar rat assessed as reduction in methoxamine-induced systolic blood pressure response; format: functional, organism-based; conditions: Artery; procedure, shortened: as §1

pKi [1]	pKi [2]	Structure (SMILES)	ED50 (Rattus norvegicus [3])	Activity (Rattus norvegicus [4])	Activity (Rattus norvegicus [5])	Activity (Rattus norvegicus [6])	Activity (Rattus norvegicus [7])	Activity (Rattus norvegicus [8])
5.72	4.54	O=C1CCCN1CC(O)CN1CCN(c2ccccc2)CC1 (stereo not given)	7.6 mg/kg					
6.57	5.27	O=C1CCCN1CC(O)CN1CCN(C(c2ccccc2)c2ccccc2)CC1 (stereo not given)	inactive					
		CC(C)NCC(O)COc1cccc2ccccc12 (stereo not given) [PROPRANOLOL]	7.6 mg/kg					
5.68	5.32	Cl.Cl.O=C1N(CC(O)CN2CCN(c3ccc(F)cc3)CC2)CCC1(c1ccccc1)c1ccccc1 (stereo not given)		inactive	inactive	inactive	inactive	inactive
		c1ccc(CC2=NCCN2)cc1 [TOLAZOLINE]	1.05 mg/kg					
